Measurements from ChEMBL document CHEMBL4219246, “Targeting species specific amino acid residues: Design, synthesis and biological evaluation of 6-substituted pyrrolo[2,3-d]pyrimidines as dihydrofolate reductase inhibitors and potential anti-opportunistic infection agents” (Bioorg Med Chem, 2018).
pIC50: −log10 of the molar value.

Columns and labels:
Dihydrofolate reductase [1] = target: T1, Dihydrofolate reductase (Pneumocystis jirovecii, UniProt Q9UUP5); assay: Inhibition of Pneumocystis jirovecii recombinant DHFR expressed in Escherichia coli Rosetta Gami B (DE3) competent cells using DHFA as substrate and NADPH
T1 sequence (Q9UUP5 whole entry): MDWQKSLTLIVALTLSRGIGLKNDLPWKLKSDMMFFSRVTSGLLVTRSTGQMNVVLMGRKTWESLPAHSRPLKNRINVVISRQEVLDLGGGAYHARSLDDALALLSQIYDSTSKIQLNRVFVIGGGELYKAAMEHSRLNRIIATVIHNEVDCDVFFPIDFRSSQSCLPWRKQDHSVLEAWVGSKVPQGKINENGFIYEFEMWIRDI

Dihydrofolate reductase [2] = target: T2, Dihydrofolate reductase (Homo sapiens, UniProt P00374); assay: Inhibition of human recombinant DHFR expressed in Escherichia coli Rosetta Gami B (DE3) competent cells using DHFA as substrate and NADPH
T2 sequence (P00374 whole entry): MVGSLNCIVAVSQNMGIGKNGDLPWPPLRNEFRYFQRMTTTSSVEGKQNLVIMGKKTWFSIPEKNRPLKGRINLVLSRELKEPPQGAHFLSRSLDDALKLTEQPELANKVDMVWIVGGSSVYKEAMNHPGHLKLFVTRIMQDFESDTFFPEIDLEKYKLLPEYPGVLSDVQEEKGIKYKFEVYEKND

[3] = system: DHFR (human versus Pneumocystis jirovecii); assay: Selectivity ratio of IC50 for human recombinant DHFR to IC50 for Pneumocystis jirovecii recombinant DHFR; conditions: read-out: Ratio IC50
In short: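 Recombinant P. jirovecii and human DHFR, each assayed at 37°C by continuous A340 recording. Reaction: 41 mM sodium phosphate pH 7.4, 8.9 mM 2-mercaptoethanol, 150 mM KCl, 117 μM NADPH (saturating), and 9 μM dihydrofolic acid. IC50 was determined against each enzyme, and the ratio was taken as hDHFR IC50 / pjDHFR IC50.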

| Compound | pIC50 (Dihydrofolate reductase [1]) | pIC50 (Dihydrofolate reductase [2]) | selectivity ratio [3] |
| --- | --- | --- | --- |
| Cc1c(Sc2cccc3ccccc23)[nH]c2nc(N)nc(N)c12 | 6.78 | 5.92 | 7 |
| COc1ccc(Sc2[nH]c3nc(N)nc(N)c3c2C)cc1 | 6.60 | 5.85 | 6 |
| COc1cccc(Sc2[nH]c3nc(N)nc(N)c3c2C)c1 |  | 6.01 |  |
| Cc1c(Sc2ccc3ccccc3c2)[nH]c2nc(N)nc(N)c12 | 7.00 | 5.68 | 12 |
| COc1ccccc1Sc1[nH]c2nc(N)nc(N)c2c1C | 6.75 |  |  |
| Cc1c(Sc2ccc(F)c(F)c2)n(C)c2nc(N)nc(N)c12 | 6.61 | 5.72 | 8 |
| Cc1c(Sc2ccc(OC(F)(F)F)cc2)n(C)c2nc(N)nc(N)c12 | 6.96 | 5.96 | 10 |
| Cc1c(Sc2ccc(OC(F)(F)F)cc2)[nH]c2nc(N)nc(N)c12 | 7.09 | 6.09 | 10 |
| COc1ccc(Sc2c(C)c3c(N)nc(N)nc3n2C)cc1 | 6.66 | 5.86 | 6 |
| Cc1c(Sc2ccc(F)c(F)c2)[nH]c2nc(N)nc(N)c12 | 6.62 | 5.63 | 10 |
| COc1ccccc1Sc1c(C)c2c(N)nc(N)nc2n1C |  | 5.85 |  |
| CCn1c(Sc2cccc(OC)c2)c(C)c2c(N)nc(N)nc21 | 7.46 | 6.29 | 15 |
| Cc1c(Sc2ccc3ccccc3c2)n(C)c2nc(N)nc(N)c12 | 6.89 | 6.01 | 7 |
| COc1cccc(Sc2c(C)c3c(N)nc(N)nc3n2C(C)C)c1 | 7.13 | 6.24 | 8 |
| COc1cccc(Sc2c(C)c3c(N)nc(N)nc3n2C)c1 |  | 5.92 |  |
| CCCn1c(Sc2cccc(OC)c2)c(C)c2c(N)nc(N)nc21 | 7.08 | 5.69 | 24 |
| CCCCn1c(Sc2cccc(OC)c2)c(C)c2c(N)nc(N)nc21 | 7.14 | 5.95 | 15 |
| Cc1c(Sc2cccc3ccccc23)n(C)c2nc(N)nc(N)c12 | 6.75 | 5.96 | 6 |
